Measurements taken from ChEMBL document CHEMBL3352496, “Design, synthesis and evaluation of novel triazole core based P-glycoprotein-mediated multidrug resistance reversal agents” (Bioorg Med Chem, 2014).

Columns and labels:
[1] = Reversal of P-gp-mediated multidrug resistance in human K562/A02 cells assessed as reduction of adriamycin IC50 at 0.078 uM after 48 hrs by MTT assay; format: cell-based; conditions: K562/A02, 48 h
How it was run: (§1)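 K562/A02 (P-gp-overexpressing) cells given graded adriamycin plus modulator at 2.5, 1.25, 0.625, 0.31, 0.156, 0.078 or 0.04 µM; verapamil 2.5 µM as positive control; adriamycin IC50 by MTT. Reversal fold = IC50 without modulator / IC50 with modulator. Two to three experiments, mean ± SEM.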

[2] = Resistance factor, ratio of adriamycin IC50 for human K562/A02 cells over-expressing Pgp to adriamycin IC50 for human K562/A02 cells over-expressing Pgp in presence of 0.156 uM compound; format: functional; how it was run: as §1
[3] = Resistance factor, ratio of adriamycin IC50 for human K562/A02 cells over-expressing Pgp to adriamycin IC50 for human K562/A02 cells over-expressing Pgp in presence of 2.5 uM compound; format: functional; how it was run: as §1
[4] = Resistance factor, ratio of adriamycin IC50 for human K562/A02 cells over-expressing Pgp to adriamycin IC50 for human K562/A02 cells over-expressing Pgp in presence of 5 uM compound incubated for 24 hrs followed by adriamycin treatment 12 hrs post compound washout; format: functional
How it was run: (§2)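 K562/A02 cells incubated 24 h with 5 µM modulator, verapamil or vehicle, then washed with growth medium. […] Reversal fold = IC50 without modulator / IC50 with modulator. Two to three experiments, mean ± SEM.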

[5] = Resistance factor, ratio of adriamycin IC50 for human K562/A02 cells over-expressing Pgp to adriamycin IC50 for human K562/A02 cells over-expressing Pgp in presence of 0.078 uM compound; format: functional; how it was run: as §1
[6] = test system: K562/A02; test: Inhibition of P-gp mediated efflux in human K562/A02 cells assessed as intracellular rhodamine-123 accumulation at 2.5 uM incubated for 60 mins prior to substrate addition measured after 90 mins by flow cytometry relative to control; format: cell-based
How it was run: (§3)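 K562 and K562/A02 cells pretreated 60 min with 0.5, 2.5 or 5 µM test compound or verapamil, then 5 µM rhodamine-123 added for 90 min. Cells washed twice with PBS and resuspended in medium; mean fluorescence read by flow cytometry. Fold change taken against 0.1% DMSO control in each cell group. Three independent experiments, mean ± SD.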

[7] = Resistance factor, ratio of adriamycin IC50 for human K562/A02 cells over-expressing Pgp to adriamycin IC50 for human K562/A02 cells over-expressing Pgp in presence of 5 uM compound incubated for 24 hrs prior to adriamycin treatment; format: functional; how it was run: as §2
[8] = Resistance factor, ratio of adriamycin IC50 for human K562/A02 cells over-expressing Pgp to adriamycin IC50 for human K562/A02 cells over-expressing Pgp in presence of 0.31 uM compound; format: functional; how it was run: as §1
[9] = Cytotoxicity against human K562/A02 cells after 48 hrs by MTT assay; format: functional, cell-based; conditions: K562/A02, 48 h
[10] = Resistance factor, ratio of adriamycin IC50 for human K562/A02 cells over-expressing Pgp to adriamycin IC50 for human K562/A02 cells over-expressing Pgp in presence of 0.04 uM compound; format: functional; how it was run: as §1
[11] = Reversal of P-gp-mediated multidrug resistance in human K562/A02 cells assessed as reduction of adriamycin IC50 at 5 uM incubated for 24 hrs followed by adriamycin treatment 6 hrs post compound washout measured after 48 hrs by MTT assay; format: cell-based; how it was run: as §2
[12] = Reversal of P-gp-mediated multidrug resistance in human K562/A02 cells assessed as reduction of adriamycin IC50 at 1.25 uM after 48 hrs by MTT assay; format: cell-based; conditions: K562/A02, 48 h; how it was run: as §1
[13] = Reversal of P-gp-mediated multidrug resistance in human K562/A02 cells assessed as reduction of adriamycin IC50 at 5 uM incubated for 24 hrs prior to adriamycin treatment measured after 48 hrs by MTT assay; format: cell-based; how it was run: as §2
[14] = Resistance factor, ratio of adriamycin IC50 for human K562/A02 cells over-expressing Pgp to adriamycin IC50 for human K562/A02 cells over-expressing Pgp in presence of 5 uM compound incubated for 24 hrs followed by adriamycin treatment post compound washout; format: functional; how it was run: as §2
[15] = Reversal of P-gp-mediated multidrug resistance in human K562/A02 cells assessed as reduction of adriamycin IC50 at 5 uM incubated for 24 hrs followed by adriamycin treatment post compound washout measured after 48 hrs by MTT assay; format: cell-based; how it was run: as §2
[16] = test system: K562/A02; test: Inhibition of P-gp mediated efflux in human K562/A02 cells assessed as intracellular rhodamine-123 accumulation incubated for 60 mins prior to substrate addition measured after 90 mins by flow cytometry relative to control; format: cell-based; how it was run: as §3
[17] = Reversal of P-gp-mediated multidrug resistance in human K562/A02 cells assessed as reduction of adriamycin IC50 at 2.5 uM after 48 hrs by MTT assay; format: cell-based; conditions: K562/A02, 48 h; how it was run: as §1
[18] = Cytotoxicity against human GES-1 cells after 48 hrs by MTT assay; format: cell-based; conditions: GES1, 48 h
[19] = Reversal of P-gp-mediated multidrug resistance in human K562/A02 cells assessed as reduction of adriamycin IC50 at 0.156 uM after 48 hrs by MTT assay; format: cell-based; conditions: K562/A02, 48 h; how it was run: as §1
[20] = Reversal of P-gp-mediated multidrug resistance in human K562/A02 cells assessed as reduction of adriamycin IC50 at 0.04 uM after 48 hrs by MTT assay; format: cell-based; conditions: K562/A02, 48 h; how it was run: as §1
[21] = Resistance factor, ratio of adriamycin IC50 for human K562/A02 cells over-expressing Pgp to adriamycin IC50 for human K562/A02 cells over-expressing Pgp in presence of 1.25 uM compound; format: functional; how it was run: as §1
[22] = test system: K562/A02; test: Inhibition of P-gp mediated efflux in human K562/A02 cells assessed as intracellular rhodamine-123 accumulation at 5 uM incubated for 60 mins prior to substrate addition measured after 90 mins by flow cytometry relative to DMSO control
[23] = Reversal of P-gp-mediated multidrug resistance in human K562/A02 cells assessed as reduction of adriamycin IC50 at 0.31 uM after 48 hrs by MTT assay; format: cell-based; conditions: K562/A02, 48 h; how it was run: as §1
[24] = Resistance factor, ratio of adriamycin IC50 for human K562/A02 cells over-expressing Pgp to adriamycin IC50 for human K562/A02 cells over-expressing Pgp in presence of 5 uM compound; format: functional
How it was run: (§4)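 MTT on K562/A02 cells exposed to a series of adriamycin concentrations, with or without modulator at 5 µM; 0.1% DMSO as solvent control. Reversal fold = adriamycin IC50 without modulator / IC50 with modulator.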

[25] = test system: K562/A02; test: Inhibition of P-gp mediated efflux in human K562/A02 cells assessed as intracellular rhodamine-123 accumulation at 5 uM incubated for 60 mins prior to substrate addition measured after 90 mins by flow cytometry relative to control; format: cell-based; how it was run: as §3
[26] = Resistance factor, ratio of adriamycin IC50 for human K562/A02 cells over-expressing Pgp to adriamycin IC50 for human K562/A02 cells over-expressing Pgp in presence of 5 uM compound incubated for 24 hrs followed by adriamycin treatment 6 hrs post compound washout; format: functional; how it was run: as §2
[27] = Cytotoxicity against human K562/A02 cells at 5 uM after 48 hrs by MTT assay; format: cell-based; conditions: k562/a02, 48 h
How it was run: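 Adriamycin-selected K562/A02 cells given test compound alone at 5 µM for 48 h; cytotoxicity scored by MTT as intrinsic growth inhibition.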

[28] = Reversal of P-gp-mediated multidrug resistance in human K562/A02 cells assessed as reduction of adriamycin IC50 at 5 uM incubated for 24 hrs followed by adriamycin treatment 12 hrs post compound washout measured after 48 hrs by MTT assay; format: cell-based; how it was run: as §2
[29] = Reversal of P-gp-mediated multidrug resistance in human K562/A02 cells assessed as reduction of adriamycin IC50 at 0.625 uM after 48 hrs by MTT assay; format: cell-based; conditions: K562/A02, 48 h; how it was run: as §1
[30] = test system: K562/A02; test: Inhibition of P-gp mediated efflux in human K562/A02 cells assessed as intracellular rhodamine-123 accumulation at 0.5 uM incubated for 60 mins prior to substrate addition measured after 90 mins by flow cytometry relative to control; format: cell-based; how it was run: as §3
[31] = Resistance factor, ratio of adriamycin IC50 for human K562/A02 cells over-expressing Pgp to adriamycin IC50 for human K562/A02 cells over-expressing Pgp in presence of 0.625 uM compound; format: functional; how it was run: as §1
[32] = test system: K562/A02; test: Reversal of P-gp-mediated multidrug resistance in human K562/A02 cells assessed as reduction of adriamycin IC50 after 48 hrs by MTT assay; format: cell-based
[33] = Reversal of P-gp-mediated multidrug resistance in human K562/A02 cells assessed as reduction of adriamycin IC50 at 5 uM after 48 hrs by MTT assay; format: cell-based; conditions: K562/A02, 48 h; how it was run: as §4

COc1cc2c(cc1OC)CN(CCn1cc(COc3ccccc3NC(=O)c3ccc(C(C)(C)C)cc3)nn1)CC2
IC50 [1]: 43.8 µM | Ratio IC50 [2]: 1.5 | Ratio IC50 [3]: 18.5 | Ratio IC50 [4]: 1.5 | Ratio IC50 [5]: 1.3 | fold change (FC) [6]: 2.4 | Ratio IC50 [7]: 37.4 | Ratio IC50 [8]: 8.6 | IC50 [9]: > 80 µM | Ratio IC50 [10]: 1.6 | IC50 [11]: 35.6 µM | IC50 [12]: 3.14 µM | IC50 [13]: 2.16 µM | Ratio IC50 [14]: 7.7 | IC50 [15]: 11 µM | inhibition [16]: Dose-dependent effect | IC50 [17]: 2.97 µM | IC50 [18]: > 80 µM | IC50 [19]: 37 µM | IC50 [20]: 32.9 µM | Ratio IC50 [21]: 17.4 | Ratio [22]: 2.4 | IC50 [23]: 6.39 µM | Ratio IC50 [24]: 32.5 | fold change (FC) [25]: 4.04 | Ratio IC50 [26]: 2.4 | Activity [27]: < 10% | IC50 [28]: 54.5 µM | IC50 [29]: 5.2 µM | fold change (FC) [30]: 1.55 | Ratio IC50 [31]: 10.5 | Activity [32]: Dose-dependent effect | IC50 [33]: 1.67 µM
